For this experiment, the system named is NCI-H460. The experiment can be described thus: Cytotoxicity against human NCI-H460 cells assessed as reduction in cell viability incubated for 48 hrs by MTT assay. Particulars: NCI-H460, 48 h. In kind it is functional, cell-based. The essentials:
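H-460 non-small-cell lung carcinoma cells in RPMI-1640 with 10% FBS and 1% penicillin/streptomycin, used within 28 passages per frozen batch. Seeded at 3.33 × 10^4 cells/mL, adhered 24 h, then treated 48 h. Ten concentrations from 30 μM down by 0.3164-fold serial dilution; 1% DMSO negative control, doxorubicin positive control.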
In the case of `CCCC[C@@H](C)C[C@@H](C)C(=O)N(C)[C@@H](CC(C)C)C(=O)N[C@H](C(=O)N(C)[C@H](C(=O)N1C[C@@H](O)C[C@H]1C(=O)O)C(C)C)[C@@H](C)OC(C)=O`, the half-inhibitory concentration (IC50) came out at 510 nM.
Then `CCCC[C@@H](C)C[C@@H](C)C(=O)N(C)[C@@H](CC(C)C)C(=O)N[C@H](C(=O)N[C@H](C(=O)N1CCC[C@H]1C(=O)N1C(=O)C=C[C@@H]1C)C(C)C)[C@@H](C)OC(C)=O`, with 69 nM; and `CCCC[C@@H](C)C[C@@H](C)C(=O)N(C)[C@@H](CC(C)C)C(=O)N[C@H](C(=O)N(C)[C@H](C(=O)N1CCC[C@H]1C(=O)N1C(=O)C=C[C@@H]1C)C(C)C)[C@@H](C)OC(C)=O`, with 910 nM; and `CCCC[C@@H](C)C[C@@H](C)C(=O)N(C)[C@@H](CC(C)C)C(=O)N[C@H](C(=O)N(C)[C@H](C(=O)N1CCC[C@H]1C(=O)N1C(=O)CC[C@@H]1C)C(C)C)[C@@H](C)O`, with over 30000 nM.
Turning to `CCCC[C@@H](C)C[C@@H](C)C(=O)N(C)[C@@H](CC(C)C)C(=O)N[C@H](C(=O)N(C)[C@H](C(=O)N1C[C@@H](O)C[C@H]1C(=O)N1C(=O)CC[C@@H]1C)C(C)C)[C@@H](C)O`, the IC50 is 2000 nM.
For the compound `CCCC[C@@H](C)C[C@@H](C)C(=O)N(C)[C@@H](CC(C)C)C(=O)N[C@H](C(=O)N(C)[C@H](C(=O)N1C[C@@H](O)C[C@H]1C(=O)N1C(=O)C=C[C@@H]1C)C(C)C)[C@@H](C)O`, the IC50 came out at 75 nM.
With `CCCC[C@@H](C)C[C@@H](C)C(=O)N(C)[C@@H](C=C(C)C)C(=O)N[C@H](C(=O)N(C)[C@H](C(=O)N1C[C@@H](O)C[C@H]1C(=O)N1C(=O)C=C[C@@H]1C)C(C)C)[C@@H](C)O`, the IC50 amounted to 160 nM.
As for `CCCC[C@@H](C)C[C@@H](C)C(=O)N(C)[C@@H](CC(C)C)C(=O)N[C@H](C(=O)N(C)[C@H](C(=O)N1CCC[C@H]1C(=O)N1C(=O)CC[C@@H]1C)C(C)C)[C@@H](C)OC(C)=O`, the figure is 5000 nM; as for `CCCC[C@@H](C)C[C@@H](C)C(=O)N(C)[C@@H](CC(C)C)C(=O)N[C@H](C(=O)N(C)[C@H](C(=O)N1CCC[C@H]1C(=O)N1C(=O)C=C[C@@H]1C)C(C)C)[C@@H](C)O`, 650 nM; as for `CCCC[C@@H](C)C[C@@H](C)C(=O)N(C)[C@@H](CC(C)C)C(=O)N[C@H](C(=O)N(C)[C@H](C(=O)N1C[C@@H](O)C[C@H]1C(=O)N1C(=O)C=C[C@@H]1C)C(C)C)[C@@H](C)OC(C)=O`, 6 nM.
On to `CCCC[C@@H](C)C[C@@H](C)C(=O)N(C)[C@@H](C=C(C)C)C(=O)N[C@H](C(=O)N(C)[C@H](C(=O)N1CCC[C@H]1C(=O)N1C(=O)C=C[C@@H]1C)C(C)C)[C@@H](C)OC(C)=O`, for which the 50% inhibitory concentration (IC50) was 1000 nM.
As for `CCCCCC[C@@H](C)C(=O)N(C)[C@@H](CC(C)C)C(=O)N[C@H](C(=O)N(C)[C@H](C(=O)N1C[C@@H](O)C[C@H]1C(=O)N1C(=O)C=C[C@@H]1C)C(C)C)[C@@H](C)OC(C)=O`, the IC50 came to 47 nM.
As for `CCCC[C@@H](C)C[C@@H](C)C(=O)N(C)[C@@H](CC(C)C)C(=O)N[C@H](C(=O)N(C)[C@H](C(=O)N1C[C@@H](O)C[C@H]1C(=O)N1C(=O)C=C[C@@H]1C)C(C)C)[C@@H](C)OC(=O)CC`, the figure is 200 nM; as for `CCCC[C@@H](C)C[C@@H](C)C(=O)N(C)[C@@H](CC(C)C)C(=O)N[C@H](C(=O)N(C)[C@H](C(=O)N1C[C@@H](O)C[C@H]1C(=O)N1C(=O)CC[C@@H]1C)C(C)C)[C@@H](C)OC(C)=O`, 2800 nM; as for `CCCC[C@@H](C)C[C@@H](C)C(=O)N(C)[C@@H](C=C(C)C)C(=O)N[C@H](C(=O)N(C)[C@H](C(=O)N1C[C@@H](O)C[C@H]1C(=O)N1C(=O)C=C[C@@H]1C)C(C)C)[C@@H](C)OC(C)=O`, 37 nM.
On to `CCCCCC[C@@H](C)C(=O)N(C)[C@@H](CC(C)C)C(=O)N[C@H](C(=O)N(C)[C@H](C(=O)N1CCC[C@H]1C(=O)N1C(=O)C=C[C@@H]1C)C(C)C)[C@@H](C)OC(C)=O`, for which the IC50 was determined as 550 nM.
On to `COc1cccc2c1C(=O)c1c(O)c3c(c(O)c1C2=O)C[C@@](O)(C(=O)CO)C[C@@H]3O[C@H]1C[C@H](N)[C@H](O)[C@H](C)O1` [DOXORUBICIN], for which the IC50 is 180 nM.

Usually IC50 stands for the concentration that inhibits the measured activity by half.

These data come from ChEMBL document CHEMBL4334487, “Cytotoxic Microcolin Lipopeptides from the Marine Cyanobacterium Moorea producens” (J Nat Prod, 2019).
